The subject of experiment [1] is RAW264.7. The experiment can be described thus: Antiinflammatory activity against mouse RAW264.7 cells assessed as inhibition of LPS-induced NO production […] assessed after 24 hrs by Griess reagent assay. It counts as functional, cell-based. An outline of the steps: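 RAW264.7 cells were seeded at 1 × 10^5 cells/well and held 3 h. They were then stimulated with LPS (1 µg/mL) for 24 h with or without compound. Supernatant nitrite was measured by Griess reaction: equal volumes of supernatant and reagent (0.1% N-(1-naphthyl)ethylenediamine and 1% sulfanilamide in 5% phosphoric acid, 1:1), absorbance at 570 nm. Values were quantified against a sodium nitrite standard curve. Aminoguanidine served as reference. IC50 reported. Viability was checked by MTT.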

The test system of experiment [2] is RAW264.7. Kind of experiment: Antiinflammatory activity against mouse RAW264.7 cells assessed as inhibition of LPS-induced NF-kappaB activation […] assessed after 24 hrs by SEAP reporter gene assay. The format is functional, cell-based. Summed up: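 RAW264.7 cells stably carrying a plasmid with eight κB elements driving SEAP were seeded at 5 × 10^4 cells/well and held 3 h at 37 °C. Cells then received test compounds at various concentrations together with LPS (1 µg/mL) for 24 h. Supernatant was heated 65 °C for 5 min, then mixed with 2× SEAP buffer (2 M diethanolamine, 1 mM MgCl2, 20 mM L-homoarginine) for 10 min at 37 °C. p-Nitrophenyl phosphate substrate was added, incubated at 37 °C, and A405 read. Dose-response IC50 reported.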
(In general: In a reporter assay the amount or activity of a reporter protein is the signal.)

The IC50 is the midpoint of a concentration-inhibition curve.

A value given as a limit tells only on which side of the number the result lay.

With `CC1(C)CCC[C@@]2(C)C1=C(O)C(=O)c1cc(O)c(O)cc12` [CELAPHANOL A], the IC50 was 32.6 µM in the experiment with RAW264.7 [1] and 18.2 µM in the experiment with RAW264.7 [2].
For the compound `CC1=C(O)C(=O)C=C2C1=CC=C1[C@@]2(C)CC[C@@]2(C)[C@@H]3C[C@](C)(C(=O)O)CC[C@]3(C)CC[C@]12C` [CELASTROL], the IC50 is 0.23 µM with RAW264.7 [1] and 0.27 µM in the experiment with RAW264.7 [2].
For `CC(=O)O[C@H]1C[C@@H](C)[C@]23OC(C)(C)[C@H](C[C@H](OC(=O)c4ccccc4)[C@]2(C)[C@H]1OC(C)=O)[C@H]3OC(=O)c1ccccc1` [ORBICULIN A] the same measures were over 300 µM and over 300 µM.
For `CC(=O)O[C@H]1CC[C@@H](C)[C@]23OC(C)(C)[C@H](C[C@H](OC(=O)c4ccco4)[C@]12C)[C@H]3OC(=O)c1ccco1` [ORBICULIN D] the same measures were 43.6 µM and 36.7 µM.
In the case of `CC(=O)O[C@H]1C[C@@H](C)[C@]23OC(C)(C)[C@H](C[C@H](OC(=O)c4ccccc4)[C@]2(C)[C@H]1OC(C)=O)[C@H]3OC(=O)c1ccco1` [ORBICULIN E], the IC50 with RAW264.7 [1] and with RAW264.7 [2] was over 300 µM throughout.
As for `CC(=O)O[C@H]1[C@@H](OC(=O)c2ccco2)C[C@@H](C)[C@]23OC(C)(C)[C@H](C[C@H](OC(=O)c4ccccc4)[C@]12C)[C@H]3OC(=O)c1ccco1` [ORBICULIN F], the IC50 in the experiment on RAW264.7 [1] and in the experiment with RAW264.7 [2] was over 300 µM throughout.
Consider `CC(=O)O[C@@H]1[C@@H]2[C@@H](OC(=O)c3ccco3)[C@]3(OC2(C)C)[C@H](C)CC[C@H](OC(C)=O)[C@@]3(C)[C@H]1OC(=O)c1ccco1` [ORBICULIN H], for which the IC50 in the experiment on RAW264.7 [1] amounted to 50.4 µM; with RAW264.7 [2] it was 33.5 µM.
For `CC(=O)O[C@H]1[C@@H](OC(=O)c2ccco2)C[C@@H](C)[C@]23OC(C)(C)[C@H](C[C@H](OC(=O)c4ccco4)[C@]12C)[C@H]3OC(=O)c1ccco1` [ORBICULIN I], in that order: 51.2 µM and 61.5 µM.
In the case of `N=C(N)NN` [PIMAGEDINE], in the experiment on RAW264.7 [1], the IC50 was 16.3 µM.

These data come from ChEMBL document CHEMBL1159311, “Antiinflammatory constituents of Celastrus orbiculatus inhibit the NF-kappaB activation and NO production” (J Nat Prod, 2002).
